In ChEMBL document CHEMBL4825688, “Synthesis, biological evaluation and molecular modeling of benzofuran piperidine derivatives as Aβ antiaggregant” (Eur J Med Chem, 2021):
pIC50: −log10 of the molar value. Active and inactive are the calls of the source. The calls are words filed in the database; no cut-off is given here.

What was measured:
[1] = biological target: T1, Amyloid-beta precursor protein (Homo sapiens, UniProt P05067); assay: Inhibition of human amyloid beta (25 to 35) self-induced aggregation at 100 uM after 48 hrs by thioflavin-T fluorescence relative to control
T1 sequence (P05067 whole entry): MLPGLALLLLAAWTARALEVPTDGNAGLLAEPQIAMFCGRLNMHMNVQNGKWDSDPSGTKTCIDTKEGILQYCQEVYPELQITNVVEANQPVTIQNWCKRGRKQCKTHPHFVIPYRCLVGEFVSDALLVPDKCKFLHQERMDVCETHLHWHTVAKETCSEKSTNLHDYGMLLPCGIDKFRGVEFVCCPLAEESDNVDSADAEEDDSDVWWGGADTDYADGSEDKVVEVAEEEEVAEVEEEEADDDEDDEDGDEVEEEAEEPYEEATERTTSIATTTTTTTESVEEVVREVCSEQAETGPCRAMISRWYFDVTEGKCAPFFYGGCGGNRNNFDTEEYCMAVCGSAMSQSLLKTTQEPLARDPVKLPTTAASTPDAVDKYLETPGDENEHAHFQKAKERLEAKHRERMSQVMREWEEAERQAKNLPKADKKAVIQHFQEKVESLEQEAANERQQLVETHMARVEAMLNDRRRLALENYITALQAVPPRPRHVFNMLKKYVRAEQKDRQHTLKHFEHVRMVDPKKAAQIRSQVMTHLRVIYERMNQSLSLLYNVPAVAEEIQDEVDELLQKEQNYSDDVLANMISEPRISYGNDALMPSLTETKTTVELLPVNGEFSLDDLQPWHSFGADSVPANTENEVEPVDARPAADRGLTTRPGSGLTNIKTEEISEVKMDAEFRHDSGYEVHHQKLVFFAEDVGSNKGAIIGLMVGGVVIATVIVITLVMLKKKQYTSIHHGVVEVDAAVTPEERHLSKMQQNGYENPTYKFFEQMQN
How it was run: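 Aβ25-35 (10 μM, DMSO stock diluted) incubated with test compound (100 μM) in 0.05 M potassium phosphate buffer (pH 7.4) containing 0.01 M NaCl, 37 °C, 48 h; then ThT (200 μM) in 50 mM glycine-NaOH (pH 8.0) added and fluorescence read. Mean ± SD of three experiments.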

[2] = biological target: Acetylcholinesterase (Homo sapiens, UniProt P22303); assay: Inhibition of recombinant human AChE using acetylthiocholine iodide as substrate measured after 7 mins by Ellman's method
Acetylcholinesterase, sequence (P22303 whole entry): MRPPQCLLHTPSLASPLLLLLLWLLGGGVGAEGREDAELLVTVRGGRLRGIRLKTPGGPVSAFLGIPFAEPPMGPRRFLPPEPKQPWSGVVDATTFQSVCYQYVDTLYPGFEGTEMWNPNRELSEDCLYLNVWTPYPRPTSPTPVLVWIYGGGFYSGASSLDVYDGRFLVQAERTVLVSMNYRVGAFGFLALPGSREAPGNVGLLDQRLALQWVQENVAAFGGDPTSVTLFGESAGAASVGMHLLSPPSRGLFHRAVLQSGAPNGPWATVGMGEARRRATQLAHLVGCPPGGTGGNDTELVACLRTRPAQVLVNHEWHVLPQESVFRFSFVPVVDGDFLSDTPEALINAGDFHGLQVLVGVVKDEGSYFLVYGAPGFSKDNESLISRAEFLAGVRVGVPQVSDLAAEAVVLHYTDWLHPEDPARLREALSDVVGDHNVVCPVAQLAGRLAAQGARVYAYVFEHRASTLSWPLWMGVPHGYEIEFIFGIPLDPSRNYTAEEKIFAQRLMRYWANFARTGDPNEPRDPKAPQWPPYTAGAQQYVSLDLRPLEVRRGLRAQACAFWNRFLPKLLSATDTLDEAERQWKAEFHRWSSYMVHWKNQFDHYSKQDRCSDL

[3] = biological target: Cholinesterase (Homo sapiens, UniProt P06276); assay: Inhibition of recombinant human BuChe using S-butyrylthiocholine iodide as substrate measured after 7 mins by Ellman's method
Cholinesterase, sequence (P06276 whole entry): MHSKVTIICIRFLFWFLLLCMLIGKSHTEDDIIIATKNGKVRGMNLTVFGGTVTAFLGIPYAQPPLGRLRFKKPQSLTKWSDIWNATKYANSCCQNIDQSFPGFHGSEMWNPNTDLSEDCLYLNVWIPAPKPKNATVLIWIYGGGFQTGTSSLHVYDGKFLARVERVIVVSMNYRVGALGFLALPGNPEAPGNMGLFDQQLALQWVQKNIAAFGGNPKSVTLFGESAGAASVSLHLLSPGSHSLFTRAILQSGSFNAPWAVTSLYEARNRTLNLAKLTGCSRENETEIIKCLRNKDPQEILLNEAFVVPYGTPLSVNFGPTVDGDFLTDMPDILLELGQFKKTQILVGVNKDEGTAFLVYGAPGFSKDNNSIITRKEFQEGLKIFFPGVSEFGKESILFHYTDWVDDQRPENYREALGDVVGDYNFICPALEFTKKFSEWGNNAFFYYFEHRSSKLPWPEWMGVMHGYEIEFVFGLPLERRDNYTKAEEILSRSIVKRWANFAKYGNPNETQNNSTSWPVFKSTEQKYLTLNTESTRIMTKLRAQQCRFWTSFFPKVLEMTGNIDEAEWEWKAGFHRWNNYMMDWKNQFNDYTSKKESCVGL

[4] = organism: Homo sapiens; assay: Selectivity index, ratio of IC50 for human BuChE to IC50 for human AChE
[5] = Cytotoxicity against human SH-SY5Y cells assessed as cell viability at 10 uM measured after 48 hrs by MTT assay relative to control
[6] = test system: SH-SY5Y; assay: Neuroprotective activity against amyloid beta (25 to 35)-induced cell damage in human SH-SY5Y cells assessed as neuronal viability at 10 uM measured after 24 hrs in presence of amyloid beta (25 to 35) by MTT assay (reference value: 68.66 +/- 0.11 %); assay type: functional
[7] = test system: SH-SY5Y; assay: Neuroprotective activity against amyloid beta (25 to 35)-induced cell damage in human SH-SY5Y cells assessed as LDH release at 10 uM measured after 24 hrs in presence of amyloid beta (25 to 35) by LDH assay (reference value: 364.06 +/- 2.15 %); assay type: functional
[8] = test system: SH-SY5Y; assay: Neuroprotective activity against amyloid beta (25 to 35)-induced cell damage assessed as cell viability in human SH-SY5Y cells by measuring ATP at 10 uM measured after 24 hrs in presence of amyloid beta (25 to 35) by CellTiter-Glo luminescent cell viability assay (reference value: 90.95 +/- 0.82 %); assay type: functional
[9] = Antioxidant activity assessed as DPPH radical scavenging activity at 50 uM incubated for 1 hrs under light restrictive condition by UV-microplate reader assay relative to control; assay type: functional
How it was run: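 DPPH stock 56 mM and compound stock 500 mM in anhydrous methanol; compound at 50 µM final with DPPH in methanol. Absorbance read at 517 nm after 30 s shaking, then again after 1 h at room temperature in the dark. Scavenging % = (A control − A sample)/A control ×100.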

[10] = test system: SH-SY5Y; assay: Neuroprotective activity against amyloid beta (25 to 35)-induced cell damage in human SH-SY5Y cells assessed as increase in neuronal viability measured after 24 hrs in presence of amyloid beta (25 to 35) by MTT assay; assay type: functional, cell-based; details: dose 1-10 µM
[11] = test system: SH-SY5Y; assay: Neuroprotective activity against amyloid beta (25 to 35)-induced oxidative stress in human SH-SY5Y cells assessed as decrease in intracellular ROS production at 10 uM incubated with amyloid beta (25 to 35) for 24 hrs by DCFH-DA staining-based flow cytometric analysis; assay type: functional, cell-based
How it was run: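 SH-SY5Y (1×10⁶ cells/well) grown 24 h, then exposed to unaggregated Aβ25-35 (10 µM) ± compounds (10 µM) for 24 h at 37 °C. After three PBS washes, cells were loaded with DCFH-DA (10 µM) for 30 min, rinsed, pelleted at 1500 rpm for 5 min, resuspended in PBS and analyzed by flow cytometry (10,000 events). Mean ± SD of three experiments.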

[12] = biological target: T1, Amyloid-beta precursor protein; assay: Inhibition of amyloid beta(25 to 35) (unknown origin) binding to human SH-SY5Y cell plasma membrane at 10 uM measured after 20 mins by UV-vis microplate reader assay; assay type: cell membranes
How it was run: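 SH-SY5Y cells seeded 24 h, then fresh medium with Aβ25-35 (10 µM) ± compounds (10 µM) for 30, 60 and 120 min. After two PBS washes, bound peptide was stained with Congo red in PBS for 20 min and read at 540 nm. Values are % of untreated cells (100%).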

[13] = test system: SH-SY5Y; assay: Neuroprotective activity against amyloid beta (25 to 35)-induced cell damage in human SH-SY5Y cells assessed as viable at 10 uM by annexin-V and propidium iodide staining based flow cytometry analysis assay (reference value: 88.2 %); assay type: functional
How it was run: (§1)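 SH-SY5Y cells exposed to Aβ25-35 (10 µM) ± compounds (10 µM), then trypsinized, washed with PBS and pelleted at 1000 rpm for 3 min. Cells were stained with FITC-Annexin V and PI in binding buffer for 15 min at room temperature and analyzed by flow cytometry (10,000 events). Mean ± SD of three experiments.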

[14] = test system: SH-SY5Y; assay: Neuroprotective activity against amyloid beta (25 to 35)-induced cell damage in human SH-SY5Y cells assessed as early apoptotic cell at 10 uM by annexin-V and propidium iodide staining based flow cytometry analysis assay (reference value: 10.9 %); assay type: functional; how it was run: as §1
[15] = test system: SH-SY5Y; assay: Neuroprotective activity against amyloid beta (25 to 35)-induced cell damage in human SH-SY5Y cells assessed as late apoptotic cell at 10 uM by annexin-V and propidium iodide staining based flow cytometry analysis assay (reference value: 0.890 %); assay type: functional; how it was run: as §1
[16] = test system: SH-SY5Y; assay: Neuroprotective activity against amyloid beta (25 to 35)-induced cell damage in human SH-SY5Y cells assessed as necrotic cell at 10 uM by annexin-V and propidium iodide staining based flow cytometry analysis assay (reference value: 0 %); assay type: functional; how it was run: as §1

COc1ccc(CN2CCC(c3cc4ccccc4o3)CC2)cc1
inhibition [1]: 8.04%
pIC50 [2]: 4.03
pIC50 [3]: < 4.00

COc1ccc(OC)c(CN2CCC(c3cc4ccccc4o3)CC2)c1
inhibition [1]: 51.8%
pIC50 [2]: 4.62
pIC50 [3]: 4.45
Selectivity Index [4]: 0.04
viability at 48 h, 10 µM ([5]; SH-SY5Y cells): 102%
Activity [6]: 79.09%
Activity [7]: 324.83%
Activity [8]: 102.53%
Activity [9]: 11.9%

COc1cc2c(cc1OC)C(=O)C(CC1CCN(Cc3ccccc3)CC1)C2 (stereo unspecified) [DONEPEZIL]
viability at 48 h, 10 µM ([5]; sh-sy5y): 101%
Activity [6]: 60.82%

Oc1ccc(CN2CCC(c3cc4ccccc4o3)CC2)cc1
inhibition [1]: 48.3%
pIC50 [2]: 4.46
pIC50 [3]: 4.19
Selectivity Index [4]: 1.8
viability at 48 h, 10 µM ([5]; SH-SY5Y cells): 96.4%
Activity [9]: 12.2%

COc1ccc(CN2CCC(c3cc4ccccc4o3)CC2)cc1OC
inhibition [1]: 14.7%
pIC50 [2]: 4.28
pIC50 [3]: 4.19
Selectivity Index [4]: 1.2

COc1ccc(CN2CCC(c3oc4ccccc4c3C(=O)c3ccc(OC)c(OC)c3)CC2)cc1OC
inhibition [1]: 54.4%
pIC50 [2]: 4.17
pIC50 [3]: 4.21
Selectivity Index [4]: 0.9

c1ccc(CN2CCC(c3cc4ccccc4o3)CC2)cc1
inhibition [1]: 55.4%
pIC50 [2]: 5.29
pIC50 [3]: 4.27
Selectivity Index [4]: 10.8
viability at 48 h, 10 µM ([5]; SH-SY5Y cells): 105%
Activity [6]: 88.91%
Activity [10]: Dose-Dependent Effect
Activity [7]: 294.64%
Activity [8]: 101.59%
Activity [9]: 18.2%
Activity [11]: Active
inhibition (INH) [12]: Active
Activity [13]: 97.5%
Activity [14]: 1.08%
Activity [15]: 0.55%
Activity [16]: 0.03%

O=C(c1ccccc1)c1c(C2CCN(Cc3ccccc3)CC2)oc2ccccc12
inhibition [1]: 61.9%
pIC50 [2]: 4.38
pIC50 [3]: < 4.00
viability at 48 h, 10 µM ([5]; SH-SY5Y cells): 107%
Activity [6]: 76.06%
Activity [7]: 316.05%
Activity [8]: 95.49%
Activity [9]: 21.6%
Activity [11]: Active
inhibition (INH) [12]: Active
Activity [13]: 98.1%
Activity [14]: 0.77%
Activity [15]: 0.65%
Activity [16]: 0.52%

COc1ccc(CN2CCC(c3oc4ccccc4c3C(=O)c3ccccc3)CC2)cc1OC
inhibition [1]: 42.9%
pIC50 [2]: 4.34
pIC50 [3]: < 4.00

Fc1ccc(CN2CCC(c3cc4ccccc4o3)CC2)cc1
inhibition [1]: 57.7%
pIC50 [2]: 4.67
pIC50 [3]: 4.25
Selectivity Index [4]: 2.6
viability at 48 h, 10 µM ([5]; SH-SY5Y cells): 101%
Activity [6]: 80.8%
Activity [10]: Dose-Dependent Effect
Activity [7]: 287.37%
Activity [8]: 104.56%
Activity [9]: 10.8%
Activity [11]: Active
inhibition (INH) [12]: Active
Activity [13]: 98.2%
Activity [14]: 1.2%
Activity [15]: 0.05%
Activity [16]: 1.58%

CCc1ccc(CN2CCC(c3cc4ccccc4o3)CC2)cc1
inhibition [1]: 19.9%
pIC50 [2]: 4.19
pIC50 [3]: < 4.00

Oc1ccc(/C=C/c2cc(O)cc(O)c2)cc1
Activity [9]: 45.7%

COc1ccc(C(=O)c2c(C3CCN(Cc4ccccc4)CC3)oc3ccccc23)cc1
inhibition [1]: 47.4%
pIC50 [2]: 4.32
pIC50 [3]: 4.28
Selectivity Index [4]: 1.07
viability at 48 h, 10 µM ([5]; SH-SY5Y cells): 107%
Activity [6]: 75.17%
Activity [7]: 285%
Activity [8]: 100.79%
Activity [9]: 17.6%

Cc1c(C)c2c(c(C)c1O)CCC(C)(C(=O)O)O2 (stereo unspecified)
Activity [9]: 55.5%

COc1ccc(OC)c(CN2CCC(c3oc4ccccc4c3C(=O)c3ccc(OC)c(OC)c3)CC2)c1
inhibition [1]: 37.4%
pIC50 [2]: 4.26
pIC50 [3]: 4.18
Selectivity Index [4]: 1.19

c1ccc2oc(C3CCNCC3)cc2c1
inhibition [1]: 45.5%
pIC50 [2]: 4.21
pIC50 [3]: 4.19
Selectivity Index [4]: 1

COc1ccc(CN2CCC(c3oc4ccccc4c3C(=O)c3ccccc3)CC2)cc1
inhibition [1]: 42.2%
pIC50 [2]: 4.01
pIC50 [3]: 4.20
Selectivity Index [4]: 0.6

COc1ccc(CN2CCC(c3oc4ccccc4c3C(=O)c3ccc(OC)cc3)CC2)cc1
inhibition [1]: 45%
pIC50 [2]: 4.22
pIC50 [3]: 4.22
Selectivity Index [4]: 0.99

COc1ccc(C(=O)c2c(C3CCN(Cc4cc(OC)ccc4OC)CC3)oc3ccccc23)cc1
inhibition [1]: 46%
pIC50 [2]: 4.21
pIC50 [3]: 4.21
Selectivity Index [4]: 1.01

COc1cc(/C=C/C(=O)CC(=O)/C=C/c2ccc(O)c(OC)c2)ccc1O [CURCUMIN]
viability at 48 h, 10 µM ([5]; SH-SY5Y cells): 60%
Activity [6]: 45.95%

COc1cc(/C=C/C(=O)O)ccc1O
Activity [9]: 50%

COc1ccc(OC)c(CN2CCC(c3oc4ccccc4c3C(=O)c3ccccc3)CC2)c1
inhibition [1]: 39.4%
pIC50 [2]: 4.24
pIC50 [3]: 4.47
Selectivity Index [4]: 0.45

Clc1ccc(CN2CCC(c3cc4ccccc4o3)CC2)cc1
inhibition [1]: 24.4%
pIC50 [2]: 4.01
pIC50 [3]: < 4.00
